Compound activity deposited in PubChem BioAssay by several laboratories.
In the library only some 4% were active in any assay of this set; here they are far more common.
CHO parental Ca: signal in parental CHO cells, OX1R antagonist counter-screen. parental CHO-K1, ATP-induced calcium, Fluo-8 fluorescence. inhibition, % at 5.6 µM. 330,000 tested, 0.63% active. AID 463079;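 active = inhibition above that plate's mean sample inhibition plus 3 SD, cut at about 26% in these data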;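 also: 0% = ATP-challenged DMSO wells and 100% = DMSO wells without ATP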
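material = parental CHO cells | also added = ATP as calcium-mobilizing challenge | dosing = single point at 5.6 µM | detection = intracellular calcium via Fluo-8 no-wash fluorescent dye | read-out = % inhibition | benchmarks = low control ATP plus DMSO, high control DMSO only | repeats = one well per compound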
TAAR1 antagonist: human TAAR1 antagonism; AID 624466; 360,000 tested, 1.5% active; CHO RD-HGA16 TAAR1, Fluo-8 calcium fluorescence, antagonist; inhibition, % at 3 µM;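 active = inhibition above a per-plate cutoff, the mean inhibition of test compounds on that plate plus 3 SD, cut at about 49% in these data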;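 also: 0% = DMSO plus EC80 beta-PEA response and 100% = DMSO alone without agonist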
Target sequence (Q96RJ0 whole entry, looked up): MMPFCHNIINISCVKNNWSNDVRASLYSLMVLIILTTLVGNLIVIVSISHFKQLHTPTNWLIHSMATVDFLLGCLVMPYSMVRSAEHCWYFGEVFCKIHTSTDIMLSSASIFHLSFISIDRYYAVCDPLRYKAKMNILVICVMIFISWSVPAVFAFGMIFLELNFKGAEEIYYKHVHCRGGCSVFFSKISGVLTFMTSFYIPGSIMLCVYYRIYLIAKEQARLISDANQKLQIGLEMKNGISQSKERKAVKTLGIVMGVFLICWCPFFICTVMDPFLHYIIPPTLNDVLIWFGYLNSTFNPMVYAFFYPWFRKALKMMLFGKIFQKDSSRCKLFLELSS
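System: CHO RD-HGA16 cells bearing hTAAR1. Reagent: EC80 β-phenethylamine stimulus. Schedule: seeding 17-24 h prior, 75-min 37 °C, 30-min RT dye loading. Signal: Fluo-8 intracellular calcium dye fluorescence, real-time kinetic reads. Read-out: % inhibition from peak post-agonist over basal fluorescence ratio. Benchmarks: vehicle wells and EC80 agonist wells. Replicates: n of 1.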
TAAR1 agonist: human TAAR1 agonism | Q96RJ0 | CHO RD-HGA16 TAAR1, Fluo-8 calcium fluorescence; vehicle wells 0%, saturating PEA agonist 100% | activation, % at 3 µM | 360,000 tested, 0.99% active | AID 624467;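 active = activation above the mean activation of all test compounds in the run plus 3 SD, cut at about 38% in these data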
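Assay system: CHO-derived RD-HGA16 cells with stable Gα16 and human TAAR1; timing: 17-24 h seeding, 75 min 37 °C dye, 30 min RT; read-out: % activation from peak over basal fluorescence ratio, DMSO-to-PEA scaled; measured by: kinetic Fluo-8 calcium fluorescence; benchmarks: low control DMSO, high control PEA (EC100); doses: 3 µM single concentration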
NTR1 agonist: NTR1 (human) agonism; 330,000 tested, 0.17% active; AID 493036; activation, % at 20 µM; NTR1-U2OS beta-arrestin-GFP spot imaging, agonist mode; P30989;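 active = activation at or above 40% of the spot to cytoplasm intensity ratio, with at least 20 cells analyzed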;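 also: 0% = DMSO without peptide and 100% = 100 nM NTR1 peptide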
OX1R antag-1: human HCRTR1 antagonism | CHO/OX1R cells, Fluo-8 calcium fluorescence, orexin A | inhibition, % at 5 µM | O43613 | 330,000 tested, 0.43% active;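 active = inhibition above its plate's threshold, mean inhibition of all tested compounds on the plate plus 3 SD, cut at about 37% in these data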;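 also: 0% = orexin A challenge wells and 100% = SB-334867-A antagonist wells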
OX1R antag-2: antagonists of human orexin 1 receptor (OX1R) | O43613 | OX1R-expressing cells, FRET antagonist read-out | inhibition, % at 6.6 µM | 330,000 tested, 1.8% active; in the data active = inhibition mostly above about 38%, no sharp cut-off; inactive = mostly below about 40%;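 also: 0% = agonist challenge alone and 100% = reference antagonist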
OX1R HTRF conf: OX1R (human) antagonism, HTRF confirmed. shares compounds with OX1R antag-2. OX1R-expressing cells, HTRF antagonist assay. inhibition, % at 6.6 µM. 1,800 tested, 49% active; in the data active = inhibition above about 55%;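 also: CHO cells expressing OX1R stimulated with orexin A at about EC80; 0% = agonist challenge alone and 100% = reference antagonist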
CHO-K1 HTRF: counter-screen for OX1R antagonists: effect in parental CHO-K1 cells; shares compounds with OX1R antag-2; HTRF counterscreen; inhibition, % at 6.6 µM; 1,800 tested, 48% active; AID 493232; in the data active = inhibition above about 17%;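 also: 0% = agonist challenge with vehicle and 100% = vehicle alone without agonist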
The depositor's hits bear a star; x = no result given.

SMILES | CHO parental Ca | TAAR1 antagonist | TAAR1 agonist | NTR1 agonist | OX1R antag-1 | OX1R antag-2 | OX1R HTRF conf | CHO-K1 HTRF
Cc1nc2ccc(NC(=O)c3ccc(Cl)c(NC(=O)c4cccs4)c3)cc2s1 | -12 | 10 | 11 | 1 | -16 | 81* | 38 | 8
COCCOC(=O)C1=C(C)NC(C)=C(C(=O)OCCOC)C1/C=C/c1ccccc1OC | -10 | 8 | 0 | 0 | -75 | 78* | 23 | -2
Cc1ccc(S(=O)(=O)N2CCCC2)cc1C(=O)N1CCN(Cc2ccccc2)CC1 | -7 | 9 | -1 | 1 | -12 | 9 | x | x
O=C(O)CNS(=O)(=O)c1ccc2c(c1)C(=O)c1cc(S(=O)(=O)NCC(=O)O)ccc1-2 | x | -29 | 4 | 0 | x | x | x | x
CCCCCn1cc(CCC(=O)Nc2ccc(N(C)c3ccccn3)cc2)c2ccccc21 | x | -1 | -1 | x | x | x | x | x
COCCNC(=O)c1ccc2c(c1)S(=O)(=O)c1ccccc1C2=O | 0 | 8 | 9 | -2 | -5 | 86* | 54 | 84*
O=C(Nc1cccnc1)c1cc2c(s1)-c1ccccc1OC2 | 37 | 11 | 6 | -1 | 31 | 15 | x | x
Cc1ccc(NC(=O)CCNC(=O)Cn2cnc3ccccc3c2=O)cc1F | -15 | -8 | 4 | -1 | -25 | 19 | x | x
